What was measured:
[1] = tested on: tumor infiltrating immune cells; assay: Flow cytometry analysis of tumor-infiltrating immune cells; format: in vivo, BALB/c mice; settings: CT26 tumor-bearing mice, 16 mg/kg daily, 5 days
In short: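 Tumor-bearing mice (n = 5) got vehicle or test compound. Tumors were cut up and digested in RPMI 1640 with 0.1% type IV collagenase and 0.01% DNase I at 37 °C for 45 min, passed through a 70 μm strainer, and red cells lysed. Cells were Fc-blocked on ice for 15 min and surface-stained on ice for 30 min. MDSCs were scored as a proportion of CD45⁺ cells (mean ± SEM).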

MC38 cells = assay: SRB cell proliferation assay, MC38; format: cell-based, murine; settings: gradient concentrations, 72 h
CT26 cells = assay: SRB cell proliferation assay, CT26; format: cell-based, murine; settings: gradient concentrations, 72 h

O=C(/C=C/c1cccnc1)NCCCCC1CCN(C(=O)c2ccccc2)CC1 [FK866] was tested, and the “infiltrating MDSCs in CT26 tumors” value [1] was “did not affect”, the cell growth sensitivity (MC38 cells) was “did not show the apparent growth dependency” and the cell growth sensitivity (CT26 cells) was “did not show the apparent growth dependency”.
